According to PMC4708961 (Drug Design, Development and Therapy, 2016):

Columns and labels:
ACE = target: T1, ACE (Oryctolagus cuniculus, UniProt P12822); experiment: In vitro ACE inhibition assay; assay type: biochemical; settings: IC50, ACE from rabbit lung acetone powder; substrate HHL
T1 sequence (P12822 34-1310): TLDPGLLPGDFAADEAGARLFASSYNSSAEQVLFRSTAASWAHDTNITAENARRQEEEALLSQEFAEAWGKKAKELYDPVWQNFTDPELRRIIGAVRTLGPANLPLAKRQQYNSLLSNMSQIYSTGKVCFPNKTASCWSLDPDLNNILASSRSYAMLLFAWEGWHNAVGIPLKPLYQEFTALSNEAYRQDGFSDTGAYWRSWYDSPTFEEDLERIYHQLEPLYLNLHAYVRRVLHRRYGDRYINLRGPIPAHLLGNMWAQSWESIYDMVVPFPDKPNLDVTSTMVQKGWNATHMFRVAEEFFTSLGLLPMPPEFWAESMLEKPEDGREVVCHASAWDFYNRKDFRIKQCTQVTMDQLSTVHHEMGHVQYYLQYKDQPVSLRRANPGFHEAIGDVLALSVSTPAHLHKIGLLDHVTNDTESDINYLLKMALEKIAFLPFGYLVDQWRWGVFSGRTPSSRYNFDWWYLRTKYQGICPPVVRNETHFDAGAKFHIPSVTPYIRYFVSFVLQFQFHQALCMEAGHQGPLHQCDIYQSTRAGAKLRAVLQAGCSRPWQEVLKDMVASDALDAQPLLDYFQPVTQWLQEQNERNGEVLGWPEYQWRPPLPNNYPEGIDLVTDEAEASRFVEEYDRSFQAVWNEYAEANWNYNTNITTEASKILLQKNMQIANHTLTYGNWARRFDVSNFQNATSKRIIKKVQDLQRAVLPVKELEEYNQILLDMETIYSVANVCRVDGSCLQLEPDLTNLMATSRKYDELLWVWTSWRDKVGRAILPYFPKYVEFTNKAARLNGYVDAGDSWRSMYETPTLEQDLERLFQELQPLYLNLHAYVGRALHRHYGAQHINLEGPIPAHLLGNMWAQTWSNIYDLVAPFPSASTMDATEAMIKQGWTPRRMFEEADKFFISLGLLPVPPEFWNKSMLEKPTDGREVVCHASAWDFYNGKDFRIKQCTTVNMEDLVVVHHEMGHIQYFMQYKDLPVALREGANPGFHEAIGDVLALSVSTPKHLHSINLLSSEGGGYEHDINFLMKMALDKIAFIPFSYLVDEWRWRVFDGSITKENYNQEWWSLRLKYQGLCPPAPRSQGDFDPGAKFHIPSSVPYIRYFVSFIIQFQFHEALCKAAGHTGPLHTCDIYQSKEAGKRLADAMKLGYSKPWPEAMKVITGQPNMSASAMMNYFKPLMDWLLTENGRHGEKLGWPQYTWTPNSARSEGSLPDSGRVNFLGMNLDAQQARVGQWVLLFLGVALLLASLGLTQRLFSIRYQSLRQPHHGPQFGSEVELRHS

[1] = Bioavailability study after oral administration in mice; assay type: in vivo
How it was run: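 Swiss Webster mice aged 20–25 weeks, in control and test groups (n=5), were dosed orally by dosing needle at 3 mg per 30 g body weight; a comparator group received 2 g/kg orally. Plasma was precipitated with 40% methanol and spun at 14,000 rpm for 10 min. The supernatant was run on RP-Amide HPLC (50 mmol/L NaH2PO4 pH 4.3 to 70% acetonitrile gradient, 0.7 mL/min) with electrochemical detection.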

NO donor activity = settings: 100 μmol, phosphate buffer pH 7.4, 5 mM L-cysteine, 3 hours at 37°C
How it was run: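 Test compound in DMSO (100 μmol) was added to 50 mM phosphate buffer pH 7.4 with 5 mM L-cysteine hydrochloride and held 3 h at 37°C. Griess reagent was then added, and absorbance at 550 nm was read after 20 min against a 5–50 μM sodium nitrite calibration curve. Release was expressed as mol nitrite detected per mol test compound ×100.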

isolated rat hearts = experiment: Vasodilator activity on isolated rat hearts; settings: 10 μg test compound
[2] = experimental rats; cited from earlier work
[3] = mice, 3 mg per 30 g body weight
[4] = isolated rat heart, BaCl2-induced reduction

Structure (SMILES)	IC50 (ACE)	other results
CCCN1C/C(=C\c2ccc([N+](=O)[O-])cc2)C(=O)/C(=C/c2ccc([N+](=O)[O-])cc2)C1 [Compound 4n, (3E,5E)-3,5-bis(4-nitrobenzylidene)-1-propylpiperidin-4-one]	90.2 µM	
CCCCCN1C/C(=C\c2ccc(O)c(O)c2)C(=O)/C(=C/c2ccc(O)c(O)c2)C1 [Compound 4h, (3E,5E)-3,5-bis(3,4-dihydroxybenzylidene)-1-pentylpiperidin-4-one]	48.6 µM	
CCCN1C/C(=C\c2cc(OC)c(OC)c(OC)c2)C(=O)/C(=C/c2cc(OC)c(OC)c(OC)c2)C1 [Compound 4j, (3E,5E)-1-propyl-3,5-bis(3,4,5-trimethoxybenzylidene) piperidin-4-one]	1.23 µM	in vivo bioavailability ([1]; mice): better in vivo bioavailability compared with curcumin; plasma concentration [1, 3]: 35 µM; time until first detected in plasma [1, 3]: 10 min
CCCCN1C/C(=C\c2ccc(O)c(O)c2)C(=O)/C(=C/c2ccc(O)c(O)c2)C1 [Compound 4g, (3E,5E)-1-butyl-3,5-bis(3,4-dihydroxybenzylidene) piperidin-4-one]	41.3 µM	
CCCCN1C/C(=C\c2cc(OC)c(OC)c(OC)c2)C(=O)/C(=C/c2cc(OC)c(OC)c(OC)c2)C1 [Compound 4k, (3E,5E)-1-butyl-3,5-bis(3,4,5-trimethoxybenzylidene) piperidin-4-one]	4.45 µM	
CCCN1C/C(=C\c2ccc(O)c(O)c2)C(=O)/C(=C/c2ccc(O)c(O)c2)C1 [Compound 4f, (3E,5E)-3,5-bis(3,4-dihydroxybenzylidene)-1-propylpiperidin-4-one]	20.1 µM	
CCCCCN1C/C(=C\c2ccc([N+](=O)[O-])cc2)C(=O)/C(=C/c2ccc([N+](=O)[O-])cc2)C1 [Compound 4p, (3E,5E)-3,5-bis(4-nitrobenzylidene)-1-pentylpiperidin-4-one]	120 µM	
CCN1C/C(=C\c2ccccc2)C(=O)/C(=C/c2ccccc2)C1 [Compound 4a, (3E,5E)-3,5-dibenzylidene-1-ethylpiperidin-4-one]	50.9 µM	
CCCCCN1C/C(=C\c2ccccc2)C(=O)/C(=C/c2ccccc2)C1 [Compound 4d, (3E,5E)-3,5-dibenzylidene-1-pentylpiperidin-4-one]	78.5 µM	
CCCCCN1C/C(=C\c2cc(OC)c(OC)c(OC)c2)C(=O)/C(=C/c2cc(OC)c(OC)c(OC)c2)C1 [Compound 4l, (3E,5E)-1-pentyl-3,5-bis(3,4,5-trimethoxybenzylidene) piperidin-4-one]	6.65 µM	NO donor activity (percentage of NO2) (NO donor activity): highest donor activity
CCN1C/C(=C\c2cc(OC)c(OC)c(OC)c2)C(=O)/C(=C/c2cc(OC)c(OC)c(OC)c2)C1 [Compound 4i, (3E,5E)-1-ethyl-3,5-bis(3,4,5-trimethoxybenzylidene) piperidin-4-one]	3.21 µM	
CCCN1C/C(=C\c2ccccc2)C(=O)/C(=C/c2ccccc2)C1 [Compound 4b, (3E,5E)-3,5-dibenzylidene-1-propylpiperidin-4-one]	51.1 µM	
CCCCN1C/C(=C\c2ccccc2)C(=O)/C(=C/c2ccccc2)C1 [Compound 4c, (3E,5E)-3,5-dibenzylidene-1-butylpiperidin-4-one]	64.4 µM	
CCCCN1C/C(=C\c2ccc([N+](=O)[O-])cc2)C(=O)/C(=C/c2ccc([N+](=O)[O-])cc2)C1 [Compound 4o, (3E,5E)-1-butyl-3,5-bis(4-nitrobenzylidene)piperidin-4-one]	131 µM	
CCN1C/C(=C\c2ccc(O)c(O)c2)C(=O)/C(=C/c2ccc(O)c(O)c2)C1 [Compound 4e, (3E,5E)-3,5-bis(3,4-dihydroxybenzylidene)-1-ethylpiperidin-4-one]	32.2 µM	
CCN1C/C(=C\c2ccc([N+](=O)[O-])cc2)C(=O)/C(=C/c2ccc([N+](=O)[O-])cc2)C1 [Compound 4m, (3E,5E)-1-ethyl-3,5-bis(4-nitrobenzylidene)piperidin-4-one]	95.1 µM	
COc1cc(/C=C/C(=O)CC(=O)/C=C/c2ccc(O)c(OC)c2)ccc1O [curcumin]		heart rate (isolated rat hearts): did not result in any significant changes; cardiac output (isolated rat hearts; [4]): did not result in any significant changes; stroke volume (isolated rat hearts; [4]): did not result in any significant changes; NO donor activity (percentage of NO2) (NO donor activity): did not result in any significant changes; time until first observed in the blood ([1]; curcumin 2 g/kg): ~80 min; oral bioavailability [2]: very poor
